From ChEMBL document CHEMBL1124381, “Studies on angiotensin converting enzyme inhibitors. 4. Synthesis and angiotensin converting enzyme inhibitory activities of 3-acyl-1-alkyl-2-oxoimidazolidine-4-carboxylic acid derivatives” (J Med Chem, 1989)
Where “and” joins values, the source holds several entries; their conditions need not be identical. Identical values can stand only once.

Tests used:
Rattus norvegicus [1] = species: Rattus norvegicus; assay: Change in systolic blood pressure; format: functional, Artery
Outline: (§1)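 Male NCrj SHRs, 18-22 weeks old, about 350 g, baseline systolic pressure 180-200 mmHg, fasted 18-20 h. Drug given orally in distilled water at 1, 2, 5 or 10 mg/kg; vehicle 4 mL/kg. Systolic pressure by tail plethysmograph. Initial value, maximum, time of maximum, change and duration of significant fall recorded; mean ± SE.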

Rattus norvegicus [2] = assay: Initial systolic blood pressure in spontaneously hypertensive rats after administration of 2 mg/kg of compound perorally; format: functional, Artery; conditions: route oral; outline: as §1
Rattus norvegicus [3] = assay: Maximum effect on systolic blood pressure in spontaneously hypertensive rats after administration of 10 mg/kg of compound perorally; format: functional, Artery; conditions: route oral; outline: as §1
Rattus norvegicus [4] = assay: Maximum effect on systolic blood pressure in spontaneously hypertensive rats after administration of 1 mg/kg of compound perorally; format: functional, Artery; conditions: route oral; outline: as §1
Rattus norvegicus [5] = assay: Maximum inhibitory effect on Angiotensin I induced pressor responses in anesthetized normotensive rats with 1.0 mg/Kg dose of compound given perorally; format: functional; conditions: po
Outline: (§2)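 Male Wistar slc rats, 300-400 g, anesthetized, fasted 18-20 h. Drug given orally in distilled water once a constant angiotensin I pressor rise was confirmed. […] ID50 from a linear regression curve. Maximum inhibition reported.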

Rattus norvegicus [6] = assay: The time required for the maximal fall in blood pressure after administration of the compound; format: functional; outline: as §1
Rattus norvegicus [7] = assay: Maximum inhibitory effect on Angiotensin I induced pressor responses in anesthetized normotensive rats with 0.5 mg/Kg dose of compound given perorally; format: functional; conditions: po; outline: as §2
Rattus norvegicus [8] = assay: Initial systolic blood pressure in spontaneously hypertensive rats after administration of 1 mg/kg of compound perorally; format: functional, Artery; conditions: route oral; outline: as §1
Rattus norvegicus [9] = assay: Maximum effect on systolic blood pressure in spontaneously hypertensive rats after administration of 2 mg/kg of compound perorally; format: functional, Artery; conditions: route oral; outline: as §1
Rattus norvegicus [10] = species: Rattus norvegicus; assay: The duration time of the hypotensive effect showing statistically significant difference from initial value was determined; format: functional; outline: as §1
Rattus norvegicus [11] = assay: Initial systolic blood pressure in spontaneously hypertensive rats after administration of 5 mg/kg of compound perorally; format: functional, Artery; conditions: route oral; outline: as §1
Rattus norvegicus [12] = assay: Maximum effect on systolic blood pressure in spontaneously hypertensive rats after administration of 5 mg/kg of compound perorally; format: functional, Artery; conditions: route oral; outline: as §1
Rattus norvegicus [13] = assay: Initial systolic blood pressure in spontaneously hypertensive rats after administration of 10 mg/kg of compound perorally; format: functional, Artery; conditions: route oral; outline: as §1
Rattus norvegicus [14] = assay: Maximum inhibitory effect on Angiotensin I induced pressor responses in anesthetized normotensive rats with 0.2 mg/Kg dose of compound given perorally; format: functional; conditions: po; outline: as §2
Rattus norvegicus [15] = species: Rattus norvegicus; assay: Inhibitory effect on Angiotensin I induced pressor responses in normotensive rats when given perorally; format: functional; conditions: po, read-out: ID50 (the source's name); outline: as §2
Rattus norvegicus [16] = assay: Maximum inhibitory effect of on Angiotensin I induced pressor responses in anesthetized normotensive rats with 1.0 mg/Kg dose of compound given perorally; format: functional; conditions: po; outline: as §2
Rattus norvegicus [17] = assay: Maximum inhibitory effect on Angiotensin I induced pressor responses in anesthetized normotensive rats with 10 ug/kg dose of compound given intra venously; format: functional
Rattus norvegicus [18] = assay: Maximum inhibitory effect on Angiotensin I induced pressor responses in anesthetized normotensive rats with 10 ug/kg dose of compound given intravenously; format: functional; conditions: iv
Rattus norvegicus [19] = species: Rattus norvegicus; assay: Inhibitory effect of on Angiotensin I induced pressor responses in normotensive rats when given perorally; format: functional; conditions: po, read-out: ID50 (the source's name); outline: as §2
Rattus norvegicus [20] = assay: Maximum inhibitory effect of on Angiotensin I induced pressor responses in anesthetized normotensive rats with 0.2 mg/Kg dose of compound given perorally; format: functional; conditions: po; outline: as §2
Rattus norvegicus [21] = assay: Maximum inhibitory effect of on Angiotensin I induced pressor responses in anesthetized normotensive rats with 0.5 mg/Kg dose of compound given perorally; format: functional; conditions: po; outline: as §2

`CCOC(=O)[C@H](CCc1ccccc1)N[C@@H](C)C(=O)N1CCC[C@H]1C(=O)O` was tested, and the Change (Rattus norvegicus [1]) was -23.3 [middle of 4 runs], the Systolic blood pressure (Rattus norvegicus [2]) was 192.9 mmHg and the Systolic blood pressure (Rattus norvegicus [3]) was 165 mmHg. For the same compound, the Systolic blood pressure (Rattus norvegicus [4]) was 178.3 mmHg, the inhibition in vivo at 1 mg/kg (Rattus norvegicus [5]) was 69.8% and the Time (Rattus norvegicus [6]) was 3 h and 6 h. The inhibition in vivo at 0.5 mg/kg (Rattus norvegicus [7]) was 50.5%, the Systolic blood pressure (Rattus norvegicus [8]) was 190.8 mmHg and the Systolic blood pressure (Rattus norvegicus [9]) was 168.6 mmHg. The Duration (Rattus norvegicus [10]) was >9 h, the Systolic blood pressure (Rattus norvegicus [11]) was 190 mmHg and the Systolic blood pressure (Rattus norvegicus [12]) was 166.7 mmHg. For the same compound, the Systolic blood pressure (Rattus norvegicus [13]) was 193.3 mmHg, the inhibition in vivo at 0.2 mg/kg (Rattus norvegicus [14]) was 42.9% and the ED50 (Rattus norvegicus [15]) was 0.3 mg/kg.
Work on `CCCCCCCC[C@H](N[C@@H](C)C(=O)N1C(=O)N(C)C[C@H]1C(=O)O)C(=O)OCC` yielded an inhibition in vivo at 1 mg/kg (Rattus norvegicus [16]) of 56.2%.
`CCCCCCCC[C@H](N[C@@H](C)C(=O)N1C(=O)N(Cc2ccccc2)C[C@H]1C(=O)O)C(=O)O` showed an inhibition in vivo at 0.01 mg/kg (Rattus norvegicus [17]) of 41%.
`C[C@H](N[C@@H](CCc1ccccc1)C(=O)O)C(=O)N1CCC[C@H]1C(=O)O` [ENALAPRILAT ANHYDROUS] was tested, and the inhibition in vivo at 0.01 mg/kg (Rattus norvegicus [18]) was 54.5%.
`CCCCCCCC[C@H](N[C@@H](C)C(=O)N1C(=O)N(C)C[C@H]1C(=O)O)C(=O)O` showed an inhibition in vivo at 0.01 mg/kg (Rattus norvegicus [17]) of 53.4% and an inhibition in vivo at 1 mg/kg (Rattus norvegicus [16]) of 18.4%.
Work on `C[C@H](N[C@@H](CCc1ccccc1)C(=O)O)C(=O)N1C(=O)N(Cc2ccccc2)C[C@H]1C(=O)O` yielded an inhibition in vivo at 0.01 mg/kg (Rattus norvegicus [17]) of 39%.
For `CCOC(=O)[C@H](CCc1ccccc1)N[C@@H](C)C(=O)N1C(=O)N(C)C[C@H]1C(=O)O`, the ED50 (Rattus norvegicus [19]) was 0.24 mg/kg, the Change (Rattus norvegicus [1]) was -25 [middle of 4 runs] and the Systolic blood pressure (Rattus norvegicus [2]; 2 mg/kg) was 165.8 mmHg and 192.5 mmHg. The inhibition in vivo at 0.2 mg/kg (Rattus norvegicus [20]) was 52%, the Time (Rattus norvegicus [6]) was 3 h and 6 h and the Systolic blood pressure (Rattus norvegicus [8]; 1 mg/kg) was 190 mmHg and 190.8 mmHg. The inhibition in vivo at 0.5 mg/kg (Rattus norvegicus [21]) was 62.7%, the Duration (Rattus norvegicus [10]) was >9 h and the Systolic blood pressure (Rattus norvegicus [11]; 5 mg/kg) was 191.4 mmHg and 164.3 mmHg. For the same compound, the Systolic blood pressure (Rattus norvegicus [13]) was 192 mmHg.
`C[C@H](N[C@@H](CCc1ccccc1)C(=O)O)C(=O)N1C(=O)N(C)C[C@H]1C(=O)O` was tested, and the inhibition in vivo at 0.01 mg/kg (Rattus norvegicus [17]) was 62.4%, the inhibition in vivo at 0.2 mg/kg (Rattus norvegicus [20]) was -7.2% and the inhibition in vivo at 1 mg/kg (Rattus norvegicus [16]) was 26.3%.
